In the library only some 2.2% were active in any assay of this set; here they are far more common.
Wee1 stabilizer = inhibitors of human Wee1 degradation; reporter increase, % at 5 µM; 1.2% of 220,000 active; HeLa Luc-Wee1K328M stability, luciferase luminescence; 100% = proteasome inhibitor MG132 effect;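 active means activation above the mean of all tested compounds plus 3 SD, set per screening run, cut at about 8.8% in these data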;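 further: cells exposed to compound for 20 h before luminescence read; 0% = DMSO alone and 100% = MG132 at 30 µM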
Target sequence (P30291 whole entry K328M): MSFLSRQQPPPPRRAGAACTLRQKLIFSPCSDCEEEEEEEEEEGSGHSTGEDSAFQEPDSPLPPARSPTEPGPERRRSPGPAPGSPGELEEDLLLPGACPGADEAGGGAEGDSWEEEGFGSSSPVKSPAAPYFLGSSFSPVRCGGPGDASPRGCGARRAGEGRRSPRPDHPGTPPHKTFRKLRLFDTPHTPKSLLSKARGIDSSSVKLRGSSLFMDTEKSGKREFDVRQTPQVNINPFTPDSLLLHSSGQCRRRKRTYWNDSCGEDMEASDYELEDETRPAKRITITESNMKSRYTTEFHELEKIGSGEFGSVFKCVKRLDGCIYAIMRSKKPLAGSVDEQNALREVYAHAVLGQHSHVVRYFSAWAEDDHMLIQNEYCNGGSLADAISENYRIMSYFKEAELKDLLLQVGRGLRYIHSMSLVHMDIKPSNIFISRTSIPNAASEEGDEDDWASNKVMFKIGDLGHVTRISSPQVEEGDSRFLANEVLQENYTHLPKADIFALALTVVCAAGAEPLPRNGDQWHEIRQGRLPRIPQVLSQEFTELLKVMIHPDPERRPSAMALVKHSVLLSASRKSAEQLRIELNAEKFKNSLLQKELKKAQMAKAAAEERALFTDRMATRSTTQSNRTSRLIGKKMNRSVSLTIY
INS promoter inh = TRM-6 insulin promoter activity inhibition. 0.9% of 130,000 active. AID 1273. inhibition, % at 2 µM. TRM-6 cells, insulin promoter-eGFP reporter, imaging; reporter expression induced with tamoxifen;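 active means inhibition above the mean plus 3 SD, with well images judged a real hit on visual review, cut at about 60% in these data, passing the limit was not always enough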
MDM2 E3 inh = blocks human Mdm2 ubiquitin ligase activity; Q00987; cell-based MDM2 ubiquitination luciferase reporter, 2 h; 0 = plate control, 100 = twice control, blank-subtracted; signal enhancement, % at 5 µM; 0.11% of 210,000 active; AID 1230;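 active means signal enhancement of 30% or more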;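 further: luminescence tracks abundance of the self-degrading MDM2-luciferase fusion protein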
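Test system: mammalian cells stably expressing self-ubiquitinating, self-degrading MDM2 E3–luciferase fusion; Amount: 2000 cells in each well; Medium: DMEM; Schedule: 4 h settle plus 2 h compound, 37 °C; Technique: SteadyLite luciferase luminescence after 15 min room-temperature reagent incubation; Benchmarks: plate control and blank wells.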
RBBP9 inh = inhibitors of human serine hydrolase RBBP9. O75884. recombinant RBBP9, FP-Rh probe fluorescence polarization. inhibition, % at 7.94 µM. 0.2% of 220,000 active. AID 1515;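 active means inhibition above the campaign mean of all tested compounds plus 3 SD, cut at about 14% in these data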;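 further: plate controls were DMSO wells with RBBP9 for no effect and wells lacking RBBP9 protein for full effect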
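Controls: DMSO-treated enzyme wells and wells lacking RBBP9 | Material: RBBP9 protein | Technique: Fluorescence polarization | Replication: Single well per compound, no replicates | Buffer or medium: Tris-NaCl-Pluronic buffer, pH 8.0 | Timing: 30 min compound preincubation, 45 min probe labeling, 25 °C | Read-out basis: Percent inhibition from mP, scaled between DMSO and no-protein wells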
Hsp70 act = switches on Hsp70 transcription | HeLa Hsp70 promoter luciferase reporter, luminescence; scaled: vehicle 0, proteasome-inhibitor control 100% | AID 1203 | activation, % at 10 µM | 0.04% of 200,000 active;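 active means activation above the mean across all tested compounds plus 3 SD, cutoff set per campaign, cut at about 5.5% in these data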;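 further: 100% = MG132 at 30 µM as the positive control and 0% = DMSO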
Ins promoter up = MIN6 insulin promoter up-regulation; MIN6 insulin promoter-GFP reporter, high-content imaging; hits give high values; z-score at 5 µM; 0.3% of 190,000 active;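 active means z-score above 3 at 5 µM with at least 500 cells counted in the well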
RBBP9 confirm = human RBBP9 inhibition, confirmation; 36% of 410 active; shares compounds with RBBP9 inh; recombinant RBBP9, FP-Rh probe fluorescence polarization; AID 1537; inhibition, % at 7.94 µM;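 active means inhibition above the hit cutoff derived for the primary screen, cut at about 15% in these data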;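 further: 0% = RBBP9 with DMSO and 100% = wells lacking RBBP9 protein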
The depositor's hits bear a star.

Results for Cc1cc(O)c(-c2cc(O)c(C)cc2O)cc1O ?
Wee1 stabilizer: -1.3; MDM2 E3 inh: -0.1; RBBP9 inh: 46.8*; Ins promoter up: 0; RBBP9 confirm: 73.4*

What do the screens show for `COCCCN(CC(=O)Nc1ccc(N2CCOCC2)cc1)S(=O)(=O)c1ccc(Cl)cc1`?
Wee1 stabilizer: -0.5; MDM2 E3 inh: -7.3; RBBP9 inh: -1.2; Hsp70 act: -0.3; Ins promoter up: -0.37

What do the screens show for `CC(=O)OCC(=O)N1N=C(c2ccc3ccccc3c2)CC1c1ccccc1` (stereo not given)?
Wee1 stabilizer: 4.9; MDM2 E3 inh: -1.6; RBBP9 inh: 0.8; Hsp70 act: 0.6; Ins promoter up: -0.27

What do the screens show for `CC1=CC(C)(C)N(S(=O)(=O)c2ccc(C)cc2)c2cc(C)ccc21`?
Wee1 stabilizer: -1.7; INS promoter inh: -28.1; MDM2 E3 inh: -2.8; RBBP9 inh: 20.7*; Hsp70 act: -0.1; RBBP9 confirm: 9.5

Results for COc1ccc(C2/C=C\CN(C(=O)c3ccccc3)[C@H](Cc3ccccc3)C(=O)N2Cc2ccc(F)cc2)cc1 (stereo not given in full) ?
MDM2 E3 inh: 3.6

How did Cc1nn(CC(=O)NCc2ccco2)c(C)c1[N+](=O)[O-] do in these assays?
Wee1 stabilizer: -0.5; MDM2 E3 inh: -0.1; RBBP9 inh: -7.2; Ins promoter up: -0.12

What do the screens show for `C/C=C/C(=O)OCC(=O)Nc1ccc(C)c(S(=O)(=O)N(C)C)c1`?
Wee1 stabilizer: -0.3; INS promoter inh: -20.0; MDM2 E3 inh: -9.9; RBBP9 inh: -9.9; Hsp70 act: 0.1; Ins promoter up: 1.25

Results for CN(C)S(=O)(=O)c1cccc(NC(=S)Nc2cccc3cnccc23)c1 ?
Wee1 stabilizer: -1.0; MDM2 E3 inh: -19.2; RBBP9 inh: 19.2*; Ins promoter up: -0.65; RBBP9 confirm: 7.2

Results for CSCCC1NC(=O)N(CC(=O)Nc2ccc(-c3ccccc3)cc2)C1=O (stereo not given) ?
Wee1 stabilizer: 0.7; MDM2 E3 inh: -7.0; RBBP9 inh: -1.2; Ins promoter up: -0.19

How did Cc1ccsc1C=Nc1ccc(O)cc1 do in these assays?
Wee1 stabilizer: -1.2; MDM2 E3 inh: 10.3; RBBP9 inh: 14.8*; Hsp70 act: 0.4; Ins promoter up: 0.14; RBBP9 confirm: 12.7

What do the screens show for `CCOc1ccc2nc(-c3ccc(OC)c(OC)c3)cc(C(=O)O)c2c1`?
Wee1 stabilizer: -1.2; INS promoter inh: 30.0; MDM2 E3 inh: -29.2; RBBP9 inh: -3.2; Hsp70 act: 0.0; Ins promoter up: 0.14

What do the screens show for `CC1(C)CC(=O)C(C=NCCN2CCN(C(=O)c3ccc(F)cc3)CC2)=C(O)C1`?
Wee1 stabilizer: -1.1; MDM2 E3 inh: 3.4; RBBP9 inh: 14.9*; Hsp70 act: -0.4; RBBP9 confirm: 8.1

What do the screens show for `O=Nc1c(-c2cccc([N+](=O)[O-])c2)nc2ncccn12`?
Wee1 stabilizer: 2.5; MDM2 E3 inh: -8.8; RBBP9 inh: 21.1*; Ins promoter up: -1.01; RBBP9 confirm: 24.1*

How did C/C(=N/NC(=O)CN1CCN(S(=O)(=O)c2ccc(Br)cc2)CC1)c1cccnc1 do in these assays?
Wee1 stabilizer: 4.6; MDM2 E3 inh: -9.0; RBBP9 inh: -10.3; Hsp70 act: -0.4; Ins promoter up: 0.24

How did CC(=O)C(=Nc1ccc(Cl)cc1Cl)NNc1cccc(Cl)c1 do in these assays?
Wee1 stabilizer: -1.7; INS promoter inh: 23.1; MDM2 E3 inh: -0.6; RBBP9 inh: 32.2*; Hsp70 act: -0.2; RBBP9 confirm: 0.0

Results for Nc1nc(COc2ccccc2)cs1 ?
Wee1 stabilizer: 2.8; INS promoter inh: -15.6; MDM2 E3 inh: -15.1; RBBP9 inh: -8.6; Hsp70 act: -0.1; Ins promoter up: 0.11

Results for CC(C)CC(=O)O/N=C1\C(=O)N(Cc2ccc(Cl)cc2)c2ccc([N+](=O)[O-])cc21 ?
Wee1 stabilizer: 0.2; MDM2 E3 inh: -8.8; RBBP9 inh: 23.6*; Hsp70 act: -0.5; Ins promoter up: 0.37; RBBP9 confirm: 45.5*

Results for Cc1c(C(=O)O)sc(S(=O)(=O)N2CCNCC2)c1C(=O)O ?
Wee1 stabilizer: 2.3; MDM2 E3 inh: -7.2; RBBP9 inh: 19.5*; Ins promoter up: -0.03; RBBP9 confirm: 5.6

What do the screens show for `CCC(=O)N=c1n(C)c2ccccc2n1CCOc1ccccc1`?
Wee1 stabilizer: -2.0; INS promoter inh: 8.3; MDM2 E3 inh: -0.1; RBBP9 inh: 15.6*; Hsp70 act: 0.2; Ins promoter up: -0.12; RBBP9 confirm: 5.5

What do the screens show for `CCOC(=O)N1CCN(C(=O)CSc2ccc(-c3ccccc3)nn2)CC1`?
Wee1 stabilizer: -1.7; INS promoter inh: -2.9; MDM2 E3 inh: -8.7; RBBP9 inh: -3.0; Hsp70 act: -0.4

What do the screens show for `COc1ccc(-c2cc3ccccc3[nH]2)cc1`?
Wee1 stabilizer: 5.1; MDM2 E3 inh: -4.5; RBBP9 inh: 17.2*; Ins promoter up: -0.16; RBBP9 confirm: 3.7

What do the screens show for `Oc1cc(-n2cccn2)c(O)cc1-n1cccn1`?
Wee1 stabilizer: -4.2; MDM2 E3 inh: -7.4; RBBP9 inh: 63.0*; Ins promoter up: 0.15; RBBP9 confirm: 75.6*

Results for CSc1nnc(CCCCCCCCc2nnc(SC)o2)o1 ?
Wee1 stabilizer: -1.7; MDM2 E3 inh: -12.5; RBBP9 inh: 15.7*; Ins promoter up: -0.47; RBBP9 confirm: 2.7

Results for O=C(Oc1ccc(C(=S)N2CCCCC2)cc1)c1ccccc1 ?
Wee1 stabilizer: -4.1; MDM2 E3 inh: -17.1; RBBP9 inh: 2.4; Hsp70 act: -0.2; Ins promoter up: 0.86

How did Cc1cccc(OCCCC(=O)Nc2ccc(N(C)C)cc2)c1 do in these assays?
Wee1 stabilizer: 0.3; INS promoter inh: -13.2; MDM2 E3 inh: -12.6; RBBP9 inh: 18.1*; Hsp70 act: -0.1; Ins promoter up: 0.88; RBBP9 confirm: 26.3*

Results for O=C(C1=NN[C@@H]2C(=O)N(c3cccc(F)c3)C(=O)[C@H]12)c1ccc2ccccc2n1 ?
Wee1 stabilizer: 5.1; MDM2 E3 inh: -17.4; RBBP9 inh: -3.6; Hsp70 act: -0.1; Ins promoter up: 0.2

Results for O=C(O)/C=C/C(=O)Nc1ccc(N2CCOCC2)nc1N1CCOCC1 ?
Wee1 stabilizer: 1.2; MDM2 E3 inh: -11.7; RBBP9 inh: -6.7; Ins promoter up: -1.64

High-throughput results from PubChem.
